The source made the active and inactive calls. The calls are words filed in the database; no cut-off is given here.
How the values were obtained:
[1] = tested on: HL-60; experiment: Effect on human HL60 cells assessed as fold change in CELF2 gene expression at 1.085 uM incubated for 6 hrs by microarray-based method; assay type: functional
How it was run: (§1)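 HL60 cells were treated in triplicate with 1.085 µM or vehicle for 6 h. Total RNA was extracted with on-column DNase treatment and profiled on expression arrays.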

[2] = tested on: HL-60; experiment: Effect on human HL60 cells assessed as fold change in TIAL1 gene expression at 1.085 uM incubated for 6 hrs by microarray-based method; assay type: functional; how it was run: as §1
[3] = tested on: HL-60; experiment: Induction of cell cycle arrest in human HL60 cells assessed as accumulation of cells at G2/M phase at EC50 by PI staining based flow cytometric analysis; assay type: functional; settings: TDE = time-dependent effect
[4] = tested on: HL-60; experiment: Effect on human HL60 cells assessed as fold change in ANKRD36 gene expression at 1.085 uM incubated for 6 hrs by microarray-based method; assay type: functional; how it was run: as §1
[5] = tested on: HL-60; experiment: Effect on human HL60 cells assessed as fold change in ARL17B gene expression at 1.085 uM incubated for 6 hrs by microarray-based method; assay type: functional; how it was run: as §1
[6] = tested on: HL-60; experiment: Effect on human HL60 cells assessed as fold change in CRADD gene expression at 1.085 uM incubated for 6 hrs by microarray-based method; assay type: functional; how it was run: as §1
[7] = tested on: HL-60; experiment: Induction of cell cycle arrest in human HL60 cells assessed as accumulation of cells at sub G0/G1 phase at EC50 incubated for 18 hrs by PI staining based flow cytometric analysis (reference value: 1.67%); assay type: functional
[8] = tested on: HL-60; experiment: Effect on human HL60 cells assessed as fold change in GDF10 gene expression at 1.085 uM incubated for 6 hrs by microarray-based method; assay type: functional; how it was run: as §1
[9] = tested on: HL-60; experiment: Effect on human HL60 cells assessed as fold change in TRPM2 gene expression at 1.085 uM incubated for 6 hrs by microarray-based method; assay type: functional
[10] = target: T1, Tubulin (Homo sapiens) (UniProt P68371+Q9H4B7+P0DPH7+P68366+Q13509+Q71U36+P04350+Q3ZCM7+P07437+P68363+Q9BQE3+Q6PEY2+Q13885+Q9BVA1+Q9BUF5); experiment: Induction of microtubule network depolymerization in human HeLa cells assessed as formation of abnormal chromosomal segregation at 500 nM incubated for 18 hrs by DAPI staining based fluorescence microscopic method; assay type: cell-based
How it was run: (§2)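 HeLa cells (100,000/mL) cultured overnight on glass-bottom dishes, then exposed to 500 nM or 1 μM, or DMSO, for 18 h. Permeabilized (0.5% Triton X-100) and fixed (3.7% formaldehyde). Stained overnight at 4 °C with anti-β-tubulin, then Alexa Fluor 647 secondary for 1 h at room temperature, and DAPI 1 μg/mL for 10 min. Examined by fluorescence microscopy.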

[11] = tested on: HL-60; experiment: Effect on human HL60 cells assessed as fold change in SPATA31A1 gene expression at 1.085 uM incubated for 6 hrs by microarray-based method; assay type: functional; how it was run: as §1
[12] = tested on: RS4-11; experiment: Antitumor activity against human RS4:11 cells xenografted in NOD/SCID mouse assessed as increase in survival at 10 mg/kg, ip administrated 5 times per week; assay type: functional, organism-based
How it was run: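 Ten million RS4;11 cells were injected into the tail vein of unconditioned NOD/SCID mice. Engraftment was tracked by flow cytometry of human versus mouse CD45 in ficoll-isolated blood. When human CD45+ cells reached ≥1.5% in half of the mice, animals were randomized (n=5 per group) to vehicle (1% PVP, 4% DMSO, 95% PBS) or 10 mg/kg ip, 5x per week until death. Groups were compared by Kaplan-Meier curves and log-rank test.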

[13] = tested on: HL-60; experiment: Effect on human HL60 cells assessed as fold change in SPRY1 gene expression at 1.085 uM incubated for 6 hrs by microarray-based method; assay type: functional; how it was run: as §1
[14] = tested on: RS4-11; experiment: Induction of DNA damage in human RS4:11 cells assessed as accumulation of cells at sub G2 phase at 300 nM incubated for 18 hrs in presence of H2AX antibody by immunofluorescent staining based flow cytometric analysis relative to control; assay type: functional
How it was run: (§3)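 RS4;11 cells treated with 300 nM or DMSO vehicle for 18 h, then pulsed with 10 μM BrdU for 1 h. Harvested cells immunostained for BrdU/PI (cell cycle), γH2AX (DNA damage) and PARP (apoptosis). Multicolor flow cytometry gated G1, sub-G2-like, G2/M and sub-G0/G1 populations.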

[15] = tested on: RS4-11; experiment: Induction of cell cycle arrest in human RS4:11 cells assessed as effect on S phase at 300 nM incubated for 18 hrs by BrdU/propidium iodide staining based flow cytometric analysis; assay type: functional; how it was run: as §3
[16] = tested on: HL-60; experiment: Effect on human HL60 cells assessed as fold change in HRH1 gene expression at 1.085 uM incubated for 6 hrs by microarray-based method; assay type: functional; how it was run: as §1
[17] = target: T1, Tubulin (Homo sapiens); experiment: Inhibition of tubulin polymerization in human CEM cells at 300 nM by Western blot analysis; assay type: cell-based; settings: TDE = time-dependent effect
How it was run: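 Leukemia cells (RS4;11, CEM, HL60) treated with 300 nM for 0, 15, 30, 60 and 360 min. Western blotting for β-tubulin and p53, with lamin B1 as loading control and chemiluminescent detection.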

[18] = tested on: HL-60; experiment: Effect on human HL60 cells assessed as fold change in KPNA1 gene expression at 1.085 uM incubated for 6 hrs by microarray-based method; assay type: functional; how it was run: as §1
[19] = tested on: HL-60; experiment: Effect on human HL60 cells assessed as fold change in IPO13 gene expression at 1.085 uM incubated for 6 hrs by microarray-based method; assay type: functional; how it was run: as §1
[20] = tested on: HL-60; experiment: Effect on human HL60 cells assessed as fold change in C7orf43 gene expression at 1.085 uM incubated for 6 hrs by microarray-based method; assay type: functional; how it was run: as §1
[21] = target: T1, Tubulin (Homo sapiens); experiment: Induction of microtubule network depolymerization in human HeLa cells assessed as fragmented centrosomal material at 500 nM incubated for 18 hrs by DAPI staining based fluorescence microscopic method; assay type: cell-based; how it was run: as §2
[22] = tested on: HL-60; experiment: Effect on human HL60 cells assessed as fold change in SGOL1 gene expression at 1.085 uM incubated for 6 hrs by microarray-based method; assay type: functional; how it was run: as §1
[23] = tested on: HL-60; experiment: Effect on human HL60 cells assessed as fold change in GBP3 gene expression at 1.085 uM incubated for 6 hrs by microarray-based method; assay type: functional; how it was run: as §1
[24] = tested on: HL-60; experiment: Effect on human HL60 cells assessed as fold change in ARL17A gene expression at 1.085 uM incubated for 6 hrs by microarray-based method; assay type: functional; how it was run: as §1
[25] = tested on: RS4-11; experiment: Induction of DNA damage in human RS4:11 cells assessed as accumulation of cells at G2 phase at 300 nM incubated for 18 hrs in presence of H2AX antibody by immunofluorescent staining based flow cytometric analysis relative to control; assay type: functional; how it was run: as §3
[26] = tested on: HL-60; experiment: Effect on human HL60 cells assessed as fold change in flaw-mawbo gene expression at 1.085 uM incubated for 6 hrs by microarray-based method; assay type: functional
[27] = tested on: HL-60; experiment: Induction of cell cycle arrest in human HL60 cells assessed as increase in accumulation of cells at sub G1 phase at EC50 by PI staining based flow cytometric analysis; assay type: functional; settings: TDE = time-dependent effect
[28] = tested on: HL-60; experiment: Induction of cell cycle arrest in human HL60 cells assessed as accumulation of cells at G2/M phase at EC50 incubated for 18 hrs by PI staining based flow cytometric analysis (reference value: 23.0%); assay type: functional
[29] = tested on: RS4-11; experiment: Induction of cell cycle arrest in human RS4:11 cells assessed as increase in accumulation at G2/M phase at 300 nM incubated for 18 hrs by BrdU/propidium iodide staining based flow cytometric analysis; assay type: functional; how it was run: as §3

- Activity [10]: Active
- inhibition [17]: Tde
- Activity [21]: Active
Structure (SMILES): COC(=O)c1[nH]c2cc(OC)ccc2c1-c1ccc(C(F)(F)F)cc1
- fold change (FC) [1]: 1.56
- fold change (FC) [2]: 1.63
- Activity [3]: Tde
- fold change (FC) [4]: 1.54
- fold change (FC) [5]: -1.5
- fold change (FC) [6]: 1.61
- Activity [7]: 24.1%
- fold change (FC) [8]: -1.56
- fold change (FC) [9]: 2.21
- fold change (FC) [11]: -1.61
- Activity [12]: Active
- fold change (FC) [13]: -1.5
- Activity [14]: 2.3%
- Activity [15]: inactive
- fold change (FC) [16]: 1.51
- fold change (FC) [18]: 1.89
- fold change (FC) [19]: 1.8
- fold change (FC) [20]: -1.72
- fold change (FC) [22]: 1.52
- fold change (FC) [23]: -1.62
- fold change (FC) [24]: -1.5
- Activity [25]: 6.9%
- fold change (FC) [26]: -1.62
- Activity [27]: Tde
- Activity [28]: 56.3%
- Activity [29]: Active

Source: ChEMBL document CHEMBL4359879, “Synthesis and evaluation of 2-carboxy indole derivatives as potent and selective anti-leukemic agents” (Eur J Med Chem, 2019)
